# Results reported in paper PMC7597899 (Chemical Science, 2020).
# Test: Acidity
# Assay type: physicochemical
# Settings: aqueous 0.15 M KCl, with or without methanol cosolvent
# How it was run: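 Potentiometric titrations in 0.15 M KCl, titrated with 0.5 M HCl and KOH over pH 2.0–12.0. Samples were ≤0.5 mg and run in triplicate. Standard deviation came from fitting all three replicates. For water-insoluble compounds, methanol was added and the apparent psKa was extrapolated to aqueous pKa by the Yasuda–Shedlovsky procedure.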
row,SMILES,pKa
1,"CONC(=O)c1n[nH]c2ccccc12 [Compound 1a, O-methyl indazole-3-hydroxamic acid]",8.43
2,"CONC(=O)c1nc2ccccc2[nH]1 [Compound 2a, O-methyl benzimidazole-2-hydroxamic acid]",7.21
3,"CONC(=O)c1nsc2ccccc12 [Compound 3a, O-Methyl 1,2-benzisothiazole-3-hydroxamic acid]",7.44
4,"CONC(=O)c1nc2ccccc2s1 [Compound 4a, O-methyl benzothiazole-2-hydroxamic acid]",6.34
